ChEMBL document CHEMBL4342496, “Design, Synthesis, Dynamic Docking, Biochemical Characterization, and in Vivo Pharmacokinetics Studies of Novel Topoisomerase II Poisons with Promising Antiproliferative Activity” (J Med Chem, 2020)
Active and inactive are the calls of the source. The calls are words filed in the database; no cut-off is given here.

Assays:
[1] = Half life in mouse plasma; format: ADME, cell-free
[2] = Half life in mouse liver microsomes; format: ADME, Microsome
[3] = molecular target: T1, DNA topoisomerase 2-alpha (Homo sapiens, UniProt P11388); test: Poison activity at human topo2alpha assessed as induction of accumulation of topo-2/DNA cleavage complex formation at 200 uM using […] plasmid incubated for 6 mins by SYBR safe DNA stain based cleavage complex formation assay
T1 sequence (P11388 whole entry): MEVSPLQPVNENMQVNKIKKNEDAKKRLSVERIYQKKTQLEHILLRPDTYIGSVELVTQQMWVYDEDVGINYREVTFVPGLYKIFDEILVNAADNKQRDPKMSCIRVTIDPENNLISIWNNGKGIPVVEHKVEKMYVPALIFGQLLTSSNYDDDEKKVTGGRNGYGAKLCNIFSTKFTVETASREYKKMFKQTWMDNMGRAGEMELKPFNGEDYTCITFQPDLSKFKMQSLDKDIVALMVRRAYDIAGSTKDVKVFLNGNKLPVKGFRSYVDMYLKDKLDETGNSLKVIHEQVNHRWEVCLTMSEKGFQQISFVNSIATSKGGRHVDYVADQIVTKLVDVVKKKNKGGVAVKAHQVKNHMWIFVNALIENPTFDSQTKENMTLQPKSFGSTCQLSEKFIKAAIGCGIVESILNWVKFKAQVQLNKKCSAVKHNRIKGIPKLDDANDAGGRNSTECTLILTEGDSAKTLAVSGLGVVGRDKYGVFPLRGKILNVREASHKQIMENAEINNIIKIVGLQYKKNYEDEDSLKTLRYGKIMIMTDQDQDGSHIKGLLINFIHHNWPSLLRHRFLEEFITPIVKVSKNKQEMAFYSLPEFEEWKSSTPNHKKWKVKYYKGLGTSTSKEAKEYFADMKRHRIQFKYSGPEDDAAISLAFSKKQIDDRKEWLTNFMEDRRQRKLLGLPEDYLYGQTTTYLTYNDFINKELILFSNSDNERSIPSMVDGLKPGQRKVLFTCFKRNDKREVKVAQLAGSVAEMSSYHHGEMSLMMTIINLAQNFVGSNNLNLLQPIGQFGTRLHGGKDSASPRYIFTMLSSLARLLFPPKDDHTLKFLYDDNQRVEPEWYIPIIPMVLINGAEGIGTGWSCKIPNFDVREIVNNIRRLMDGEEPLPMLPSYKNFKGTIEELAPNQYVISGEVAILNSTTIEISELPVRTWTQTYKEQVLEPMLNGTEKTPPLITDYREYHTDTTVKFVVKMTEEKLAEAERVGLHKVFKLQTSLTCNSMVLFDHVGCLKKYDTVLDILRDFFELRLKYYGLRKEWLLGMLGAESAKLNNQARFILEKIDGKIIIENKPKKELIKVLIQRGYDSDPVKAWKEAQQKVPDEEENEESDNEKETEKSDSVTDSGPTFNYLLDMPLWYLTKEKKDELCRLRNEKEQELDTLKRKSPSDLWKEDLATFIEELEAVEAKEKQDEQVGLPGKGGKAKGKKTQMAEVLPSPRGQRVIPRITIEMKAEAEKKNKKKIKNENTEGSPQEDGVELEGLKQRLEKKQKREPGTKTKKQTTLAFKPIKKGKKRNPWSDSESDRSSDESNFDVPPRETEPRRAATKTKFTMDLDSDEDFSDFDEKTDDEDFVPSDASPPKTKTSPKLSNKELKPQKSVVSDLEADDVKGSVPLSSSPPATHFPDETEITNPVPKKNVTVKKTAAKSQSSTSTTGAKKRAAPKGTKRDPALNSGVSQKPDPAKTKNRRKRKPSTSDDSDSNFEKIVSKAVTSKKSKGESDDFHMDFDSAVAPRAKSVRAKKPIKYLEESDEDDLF
Method in brief: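 Test compound at 200 μM was incubated with 1 U topoisomerase II and 500 ng […] plasmid for 6 min at 37 °C, with 1% DMSO final; vehicle and no-enzyme lanes served as controls. Products were run on a 1% agarose gel with SYBR Safe stain. The band intensity of linear DNA (form III) was quantified and normalized.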

[4] = Kinetic solubility in neutral buffer; format: physicochemical
Method in brief: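 Kinetic solubility measured in aqueous buffer at pH 7.4.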

[5] = Plasma concentration in mouse at 10 mg/kg, po after 6 hrs; format: ADME, organism-based
Method in brief: (§1)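 Mice dosed orally at 10 mg/kg, with n = 3 animals per time point. Plasma concentration was followed over time, with sampling to at least 6 h.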

[6] = Plasma concentration in mouse at 10 mg/kg, po after 1 hr; format: ADME, organism-based; method in brief: as §1
[7] = molecular target: T1, DNA topoisomerase 2-alpha; test: Inhibition of human topo2alpha by plasmid relaxation assay

| Compound | half-life [1] [h] | half-life [2] [h] | Activity [3] | Kinetic_solubility [4] [µM] | concentration at 6 h [5] [ng/mL] | concentration at 1 h [6] [ng/mL] | IC50 [7] [µM] |
| --- | --- | --- | --- | --- | --- | --- | --- |
| CC(C)Oc1cccc(NC(=O)c2c(O)n(-c3ccccc3)c(=S)n(-c3ccccc3)c2=O)c1 | > 2 | > 1 |  |  |  |  |  |
| O=C(Nc1cccc(OC(F)F)c1)c1c(O)n(-c2ccccc2)c(=S)n(-c2ccccc2)c1=O | > 2 | > 1 | Active | 208 |  |  |  |
| O=C(Nc1cccc(OC(F)(F)F)c1)c1c(O)n(-c2ccccc2)c(=S)n(-c2ccccc2)c1=O | > 2 | > 1 | Active | 224 | 400 | 400 |  |
| CC(F)(F)c1cccc(NC(=O)c2c(O)n(-c3ccccc3)c(=S)n(-c3ccccc3)c2=O)c1 | > 2 | > 1 |  |  |  |  |  |
| O=C(Nc1cccc(C(F)F)c1)c1c(O)n(-c2ccccc2)c(=S)n(-c2ccccc2)c1=O | > 2 | > 1 | Active | 238 |  |  |  |
| O=C1NC(=S)NC(=O)C1C(=O)Nc1ccccc1 [MERBARONE] |  |  |  |  |  |  | 40 |
| COc1cccc(CCNC(=O)c2c(O)n(-c3ccccc3)c(=S)n(-c3ccccc3)c2=O)c1 | > 2 | > 1 |  |  |  |  |  |
